Columns and labels:
Homo sapiens [1] = species on record: Homo sapiens; assay: Inhibition of P-gp-mediated paclitaxel resistance in human LCC6MDR cells assessed as fold decrease in paclitaxel IC50 for cytotoxic activity at 1 uM after 5 days by MTS assay relative to parental cells; format: cell-based
Homo sapiens [2] = species on record: Homo sapiens; assay: Inhibition of P-gp-mediated paclitaxel resistance in human LCC6MDR cells assessed as fold decrease in paclitaxel IC50 for cytotoxic activity at 0.5 uM after 5 days by MTS assay relative to parental cells; format: cell-based
MDR = assay: Cytotoxicity against human MDA435/LCC6MDR cells expressing MDR after 72 hrs; format: functional, cell-based
How it was run: (§1)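 Cells seeded at 1 × 10⁴ per well in supplemented DMEM and given graded doses of dimer for 72 h at 37 °C, 5% CO₂. Survival measured and IC50 derived. N = 1–3 independent experiments, mean ± SEM.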

[3] = Cytotoxicity against human LCC-6 cells after 72 hrs; format: functional, cell-based; conditions: LCC-6, 72 h; how it was run: as §1
L929 = assay: Cytotoxicity against mouse L929 cells after 72 hrs; format: cell-based; conditions: L929, 72 h; how it was run: as §1
[4] = Therapeutic index, ratio of IC50 for L929 cells to EC50 for reversing paclitaxel resistance in human MDA435/LCC6MDR cells; format: cell-based; conditions: L929 cells (IC50) and MDA435/LCC6MDR cells (EC50)
[5] = Reversal of P-gp-mediated paclitaxel-resistance in human LCC6MDR cells after 5 days by MTS assay; format: cell-based; conditions: 120 h

Row | Compound | Ratio (Homo sapiens [1]) | Ratio (Homo sapiens [2]) | IC50 (MDR) [µM] | IC50 [3] [µM] | IC50 (L929) [µM] | selectivity ratio [4] | EC50 [5] [µM]
1 | O=c1cc(-c2ccc(OCCOCCN(CCO)CCOCCOc3ccc(-c4cc(=O)c5ccccc5o4)cc3)cc2)oc2ccccc12 | 32.6 | 5 | 14.8 | 10.7 | 6.9 |  | 
2 | O=c1cc(-c2ccc(OCCOCCN(CCOCCOc3ccc(-c4cc(=O)c5ccccc5o4)cc3)Cc3cccc(F)c3)cc2)oc2ccccc12 | 118 | 36.5 | > 100 | > 100 | > 87 | > 337 | 0.258
3 | O=c1cc(-c2ccc(OCCOCCOCCOCCOc3ccc(-c4cc(=O)c5ccccc5o4)cc3)cc2)oc2ccccc12 | 17.2 | 6.2 |  |  |  |  | 
4 | COc1cccc2oc(-c3ccc(OCCOCCN(CCOCCOc4ccc(-c5cc(=O)c6c(OC)cccc6o5)cc4)C(=O)OC(C)(C)C)cc3)cc(=O)c12 | 109 | 14.9 | 5.4 | 4.6 | 5.5 |  | 
5 | O=c1cc(-c2ccc(OCCOCCN(CCCc3ccccc3)CCOCCOc3ccc(-c4cc(=O)c5ccccc5o4)cc3)cc2)oc2ccccc12 | 56.7 | 12.5 | > 100 | > 100 | 9.5 | 38 | 0.25
6 | O=c1cc(-c2ccc(OCCOCCN(CCOCCOc3ccc(-c4cc(=O)c5ccccc5o4)cc3)Cc3ccc(C(F)(F)F)cc3)cc2)oc2ccccc12 | 90.1 | 37.3 | > 100 | > 100 | 32.7 | 218 | 0.15
7 | CCN(CCOCCOc1ccc(-c2cc(=O)c3ccccc3o2)cc1)CCOCCOc1ccc(-c2cc(=O)c3ccccc3o2)cc1 | 95.7 | 26.9 | 17.3 | 10.3 | 6.9 | 34.5 | 0.2
8 | COc1cc(-c2cc(=O)c3ccccc3o2)ccc1OCCOCCN(CCOCCOc1ccc(-c2cc(=O)c3ccccc3o2)cc1OC)C(=O)OC(C)(C)C | 16.8 | 8.7 | 6.9 | 8.3 | 33.3 |  | 
9 | Cc1ccc(S(=O)(=O)N(CCOCCOc2ccc(-c3cc(=O)c4ccccc4o3)cc2)CCOCCOc2ccc(-c3cc(=O)c4ccccc4o3)cc2)cc1 | 21.6 | 5.8 | > 100 | > 100 | > 100 |  | 
10 | O=c1cc(-c2ccc(OCCOCCN(CCOCCOc3ccc(-c4cc(=O)c5ccccc5o4)cc3)Cc3ccc(F)cc3)cc2)oc2ccccc12 | 109 | 31.2 | > 83 | > 100 | 19.7 | 77.3 | 0.255
11 | O=c1c(OCc2ccccc2)c(-c2ccc(OCCOCCNCCOCCOc3ccc(-c4oc5ccccc5c(=O)c4OCc4ccccc4)cc3)cc2)oc2ccccc12 | 128 | 54.7 | 4.4 | 4.3 | 4.2 |  | 
12 | CC(C)(C)CC(=O)N(CCOCCOc1ccc(-c2cc(=O)c3ccccc3o2)cc1)CCOCCOc1ccc(-c2cc(=O)c3ccccc3o2)cc1 | 72.9 | 18.9 | > 100 | > 100 | > 100 |  | 
13 | CC(C)(C)OC(=O)N(CCOCCOc1ccc(-c2oc3ccccc3c(=O)c2OCc2ccccc2)cc1)CCOCCOc1ccc(-c2oc3ccccc3c(=O)c2OCc2ccccc2)cc1 | 1.2 | 1.1 | > 100 | > 100 |  |  | 
14 | CN(C)c1cccc2c(S(=O)(=O)N(CCOCCOc3ccc(-c4cc(=O)c5ccccc5o4)cc3)CCOCCOc3ccc(-c4cc(=O)c5ccccc5o4)cc3)cccc12 | 1.3 | 1.4 | > 100 | > 100 |  |  | 
15 | COc1cc(-c2cc(=O)c3ccccc3o2)ccc1OCCOCCNCCOCCOc1ccc(-c2cc(=O)c3ccccc3o2)cc1OC | 1.1 | 0.8 | 23.8 | 12.8 |  |  | 
16 | O=c1cc(-c2ccc(OCCOCCN(CCOCCOc3ccc(-c4cc(=O)c5ccccc5o4)cc3)Cc3ccc(F)c(F)c3)cc2)oc2ccccc12 | 109 | 49.3 | 33.6 | 32.5 | 42.2 |  | 
17 | O=c1cc(-c2ccc(OCCOCCNCCOCCOc3ccc(-c4cc(=O)c5ccccc5o4)cc3)cc2)oc2ccccc12 | 139 | 72.9 | 2.4 | 3.3 | 5.9 | 19.3 | 0.305
18 | O=c1cc(-c2ccc(OCCOCCN(CCOCCOc3ccc(-c4cc(=O)c5ccccc5o4)cc3)Cc3ccccc3F)cc2)oc2ccccc12 | 102 | 43.7 | > 100 | > 100 | > 100 | > 559 | 0.179

Row | Compound | Ratio (Homo sapiens [1]) | Ratio (Homo sapiens [2]) | IC50 (MDR) [µM] | IC50 [3] [µM] | IC50 (L929) [µM] | selectivity ratio [4] | EC50 [5] [µM]
19 | CS(=O)(=O)N(CCOCCOc1ccc(-c2cc(=O)c3ccccc3o2)cc1)CCOCCOc1ccc(-c2cc(=O)c3ccccc3o2)cc1 | 20.1 | 12.8 | 42.6 | 27.5 | 13.4 |  | 
20 | CC(=O)O[C@H]1C(=O)[C@@]2(C)[C@H]([C@H](OC(=O)c3ccccc3)[C@]3(O)C[C@H](OC(=O)[C@H](O)[C@@H](NC(=O)c4ccccc4)c4ccccc4)C(C)=C1C3(C)C)[C@]1(OC(C)=O)CO[C@@H]1C[C@@H]2O | 1 |  |  |  |  |  | 
21 | O=c1cc(-c2ccc(OCCOCCNCCOCCOc3ccc(-c4cc(=O)c5cc(F)ccc5o4)cc3)cc2)oc2ccc(F)cc12 | 109 | 72.9 | 3.3 | 5.3 | 5.7 |  | 
22 | Cc1ccc2oc(-c3ccc(OCCOCCN(CCOCCOc4ccc(-c5cc(=O)c6cc(C)ccc6o5)cc4)C(=O)OC(C)(C)C)cc3)cc(=O)c2c1 | 139 | 9.6 | > 100 | > 100 | > 100 |  | 
23 | CCOC(=O)CCN(CCOCCOc1ccc(-c2cc(=O)c3ccccc3o2)cc1)CCOCCOc1ccc(-c2cc(=O)c3ccccc3o2)cc1 | 43.7 | 5.3 | 17.7 | 13.5 | 18.1 |  | 
24 | O=C(O)CCC(=O)N(CCOCCOc1ccc(-c2cc(=O)c3ccccc3o2)cc1)CCOCCOc1ccc(-c2cc(=O)c3ccccc3o2)cc1 | 0.9 | 1.1 | > 100 | 78.4 |  |  | 
25 | O=C1c2ccccc2C(=O)N1CCN(CCOCCOc1ccc(-c2cc(=O)c3ccccc3o2)cc1)CCOCCOc1ccc(-c2cc(=O)c3ccccc3o2)cc1 | 118 | 9.6 | 4.9 | 8.6 | 17 |  | 
26 | COC(=O)c1ccc(CN(CCOCCOc2ccc(-c3cc(=O)c4ccccc4o3)cc2)CCOCCOc2ccc(-c3cc(=O)c4ccccc4o3)cc2)cc1 | 18.9 | 2.1 | 64.8 | 33.3 | 11.4 |  | 
27 | CC(C)(C)OC(=O)N(CCOCCOc1ccc(-c2cc(=O)c3cc(F)ccc3o2)cc1)CCOCCOc1ccc(-c2cc(=O)c3cc(F)ccc3o2)cc1 | 31.9 | 11.3 | > 100 | > 100 | > 100 |  | 
28 | CC(C)(C)OC(=O)N(CCOCCOc1ccc(-c2cc(=O)c3ccccc3o2)cc1)CCOCCOc1ccc(-c2cc(=O)c3ccccc3o2)cc1 | 69.6 | 11.1 | 6.2 | 8 | 11.1 | 34.7 | 0.32
29 | O=c1cc(-c2ccc(OCCOCCN(CCOCCOc3ccc(-c4cc(=O)c5ccccc5o4)cc3)Cc3ccncc3)cc2)oc2ccccc12 | 27.8 | 6.9 | > 100 | > 100 | 26.4 |  | 
30 | C[C@H](N)C(=O)N(CCOCCOc1ccc(-c2cc(=O)c3ccccc3o2)cc1)CCOCCOc1ccc(-c2cc(=O)c3ccccc3o2)cc1 | 0.9 | 1 | 4.6 | 4.4 |  |  | 
31 | C/C=C/C[C@@H](C)C(=O)[C@H]1C(=O)N[C@@H](C(C)C)C(=O)N(C)CC(=O)N(C)[C@@H](CC(C)C)C(=O)N[C@@H](C(C)C)C(=O)N(C)[C@@H](CC(C)C)C(=O)N[C@@H](C)C(=O)N[C@H](C)C(=O)N(C)[C@@H](CC(C)C)C(=O)N(C)[C@@H](CC(C)C)C(=O)N(C)[C@@H](C(C)C)C(=O)N1C [VALSPODAR] | 85.1 |  | 14.6 | 25.3 | > 100 |  | 
32 | O=C(c1ccccc1)N(CCOCCOc1ccc(-c2cc(=O)c3ccccc3o2)cc1)CCOCCOc1ccc(-c2cc(=O)c3ccccc3o2)cc1 | 42.5 | 7.5 | > 100 | > 100 | 95 |  | 
33 | O=c1cc(-c2ccc(OCCOCCN(CCOCCOc3ccc(-c4cc(=O)c5ccccc5o4)cc3)Cc3ccccn3)cc2)oc2ccccc12 | 95.7 | 15.8 | 29.7 | 10 | 10 |  | 
34 | COc1cccc2oc(-c3ccc(OCCOCCNCCOCCOc4ccc(-c5cc(=O)c6c(OC)cccc6o5)cc4)cc3)cc(=O)c12 | 1.2 | 1.2 | 10.2 | 8.8 |  |  | 
35 | O=c1cc(-c2ccc(OCCOCCN(CCOCCOc3ccc(-c4cc(=O)c5ccccc5o4)cc3)Cc3cc(F)c(F)c(F)c3)cc2)oc2ccccc12 | 80.6 | 3.3 | > 100 | > 75 | > 100 |  | 
36 | Cc1ccc2oc(-c3ccc(OCCOCCNCCOCCOc4ccc(-c5cc(=O)c6cc(C)ccc6o5)cc4)cc3)cc(=O)c2c1 | 139 | 13.9 | 7 | 7.5 | 6 |  | 
